# Legend:
# [1] = target: T1, Beta-adrenergic receptor kinase 1 (Homo sapiens) (UniProt P25098); test: Inhibition of human recombinant BARK1 at 500 nM in presence of ATP by radiometric assay relative to control
# T1 sequence (whole entry): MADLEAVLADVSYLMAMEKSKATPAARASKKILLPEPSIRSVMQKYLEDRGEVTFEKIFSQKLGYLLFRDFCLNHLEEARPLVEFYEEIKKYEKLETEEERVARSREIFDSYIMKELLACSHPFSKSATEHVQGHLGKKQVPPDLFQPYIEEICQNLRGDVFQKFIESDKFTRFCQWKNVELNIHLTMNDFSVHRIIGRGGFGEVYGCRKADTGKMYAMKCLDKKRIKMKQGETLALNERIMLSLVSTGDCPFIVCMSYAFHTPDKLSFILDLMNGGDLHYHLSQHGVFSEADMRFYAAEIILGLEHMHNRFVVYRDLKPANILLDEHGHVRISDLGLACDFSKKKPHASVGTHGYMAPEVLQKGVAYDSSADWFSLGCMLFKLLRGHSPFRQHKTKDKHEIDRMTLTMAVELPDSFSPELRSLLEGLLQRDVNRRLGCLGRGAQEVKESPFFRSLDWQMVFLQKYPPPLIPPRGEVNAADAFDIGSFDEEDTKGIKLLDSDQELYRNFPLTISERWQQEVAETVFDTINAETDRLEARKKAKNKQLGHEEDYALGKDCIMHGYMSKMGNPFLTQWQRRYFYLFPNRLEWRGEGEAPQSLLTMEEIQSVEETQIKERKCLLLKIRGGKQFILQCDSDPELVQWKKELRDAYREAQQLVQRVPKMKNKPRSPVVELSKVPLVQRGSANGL
# Summary of the method: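 Part of a radiometric in vitro activity panel of 327 recombinant human kinases. Each kinase was tested in duplicate at one inhibitor concentration. Activity remaining was expressed as a percentage of the vehicle control, and percent inhibition was taken as 100 minus that value.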
# [2] = target: Tyrosine-protein kinase Fyn (Homo sapiens) (UniProt P06241); test: Inhibition of human recombinant FYN at 500 nM in presence of ATP by radiometric assay relative to control
# Sequence of Tyrosine-protein kinase Fyn (Homo sapiens) (P06241 2-537 limits assumed): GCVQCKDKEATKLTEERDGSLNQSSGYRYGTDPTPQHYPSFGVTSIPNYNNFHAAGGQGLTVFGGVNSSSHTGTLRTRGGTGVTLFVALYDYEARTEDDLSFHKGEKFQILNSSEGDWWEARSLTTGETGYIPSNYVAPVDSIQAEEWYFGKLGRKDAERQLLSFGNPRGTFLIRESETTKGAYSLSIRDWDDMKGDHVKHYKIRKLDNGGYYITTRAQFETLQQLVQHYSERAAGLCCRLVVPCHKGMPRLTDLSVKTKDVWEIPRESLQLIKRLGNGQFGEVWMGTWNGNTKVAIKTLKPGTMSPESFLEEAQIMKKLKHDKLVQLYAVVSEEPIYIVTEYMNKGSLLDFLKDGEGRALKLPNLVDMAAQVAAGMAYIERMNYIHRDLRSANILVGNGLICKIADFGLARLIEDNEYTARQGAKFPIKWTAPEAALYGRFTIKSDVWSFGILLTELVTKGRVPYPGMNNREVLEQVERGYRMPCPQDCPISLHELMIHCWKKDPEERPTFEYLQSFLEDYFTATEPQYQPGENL
# [3] = target: T2, Activin receptor type-1B (Homo sapiens) (UniProt P36896); test: Inhibition of human recombinant ALK4 at 40 nM in presence of ATP by radiometric assay relative to control
# T2 sequence (whole entry): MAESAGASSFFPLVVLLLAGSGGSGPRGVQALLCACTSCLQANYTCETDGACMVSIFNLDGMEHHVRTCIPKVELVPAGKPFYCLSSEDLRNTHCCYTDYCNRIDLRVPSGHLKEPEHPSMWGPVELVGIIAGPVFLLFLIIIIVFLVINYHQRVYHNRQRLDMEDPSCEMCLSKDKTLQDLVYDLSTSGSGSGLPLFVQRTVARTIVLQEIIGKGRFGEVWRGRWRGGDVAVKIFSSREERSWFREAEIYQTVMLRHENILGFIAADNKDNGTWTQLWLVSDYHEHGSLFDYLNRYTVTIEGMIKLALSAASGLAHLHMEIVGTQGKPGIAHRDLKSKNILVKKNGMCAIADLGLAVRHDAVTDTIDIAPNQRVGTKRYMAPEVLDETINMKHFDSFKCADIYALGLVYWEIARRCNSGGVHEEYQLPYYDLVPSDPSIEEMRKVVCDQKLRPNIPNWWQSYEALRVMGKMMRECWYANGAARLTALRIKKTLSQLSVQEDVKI
# Summary of the method: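 Panel of 327 recombinant human kinases, each assayed in vitro by radiometric activity assay in duplicate at a single inhibitor concentration per compound, chosen with reference to its ULK1 inhibition. Activity remaining was expressed as percent of vehicle control, and percent inhibition was calculated as 100 minus percent activity remaining.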
# [4] = target: PAS domain-containing serine/threonine-protein kinase (Homo sapiens) (UniProt Q96RG2); test: Inhibition of human recombinant PASK at 40 nM in presence of ATP by radiometric assay relative to control
# Sequence of PAS domain-containing serine/threonine-protein kinase (Homo sapiens) (Q96RG2 whole entry, the tested form may be a part): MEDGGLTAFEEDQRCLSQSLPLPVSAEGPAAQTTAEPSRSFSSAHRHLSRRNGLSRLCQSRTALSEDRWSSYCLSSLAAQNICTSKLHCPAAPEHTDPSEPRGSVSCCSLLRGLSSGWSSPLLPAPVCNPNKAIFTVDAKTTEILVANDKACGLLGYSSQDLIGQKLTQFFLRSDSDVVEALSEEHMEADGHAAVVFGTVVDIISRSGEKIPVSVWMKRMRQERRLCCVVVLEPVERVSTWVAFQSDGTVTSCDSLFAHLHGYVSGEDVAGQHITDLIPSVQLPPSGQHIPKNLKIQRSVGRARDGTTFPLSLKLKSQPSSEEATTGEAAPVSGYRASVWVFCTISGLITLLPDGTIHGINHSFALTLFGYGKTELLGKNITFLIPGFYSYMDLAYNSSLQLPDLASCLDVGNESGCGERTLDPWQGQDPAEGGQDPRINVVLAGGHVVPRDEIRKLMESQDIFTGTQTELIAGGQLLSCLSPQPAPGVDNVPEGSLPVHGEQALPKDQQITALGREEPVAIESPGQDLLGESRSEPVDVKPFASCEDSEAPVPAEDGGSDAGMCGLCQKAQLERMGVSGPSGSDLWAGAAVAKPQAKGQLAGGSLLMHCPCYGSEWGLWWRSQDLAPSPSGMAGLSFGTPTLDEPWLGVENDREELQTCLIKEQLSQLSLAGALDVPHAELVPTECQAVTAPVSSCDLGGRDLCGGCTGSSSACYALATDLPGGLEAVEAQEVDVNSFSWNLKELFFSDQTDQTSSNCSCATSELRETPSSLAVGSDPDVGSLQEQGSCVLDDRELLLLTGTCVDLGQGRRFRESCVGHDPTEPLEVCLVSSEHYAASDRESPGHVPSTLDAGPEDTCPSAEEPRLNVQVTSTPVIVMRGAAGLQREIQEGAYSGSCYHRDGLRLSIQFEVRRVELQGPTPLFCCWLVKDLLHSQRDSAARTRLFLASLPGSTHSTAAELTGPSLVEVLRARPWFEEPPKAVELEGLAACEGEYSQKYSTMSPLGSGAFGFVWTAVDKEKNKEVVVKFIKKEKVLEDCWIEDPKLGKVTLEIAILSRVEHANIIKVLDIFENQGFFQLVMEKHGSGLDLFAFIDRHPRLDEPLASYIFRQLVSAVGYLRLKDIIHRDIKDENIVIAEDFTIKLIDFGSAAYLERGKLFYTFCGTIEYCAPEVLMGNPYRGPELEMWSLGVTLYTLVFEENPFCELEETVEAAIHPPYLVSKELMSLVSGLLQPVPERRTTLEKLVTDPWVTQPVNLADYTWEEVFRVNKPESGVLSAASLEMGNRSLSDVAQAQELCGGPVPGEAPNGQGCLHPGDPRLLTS
# [5] = target: T3, Tyrosine-protein kinase Mer (Homo sapiens) (UniProt Q12866); test: Inhibition of human recombinant MER at 40 nM related to control ULK1
# T3 sequence (whole entry): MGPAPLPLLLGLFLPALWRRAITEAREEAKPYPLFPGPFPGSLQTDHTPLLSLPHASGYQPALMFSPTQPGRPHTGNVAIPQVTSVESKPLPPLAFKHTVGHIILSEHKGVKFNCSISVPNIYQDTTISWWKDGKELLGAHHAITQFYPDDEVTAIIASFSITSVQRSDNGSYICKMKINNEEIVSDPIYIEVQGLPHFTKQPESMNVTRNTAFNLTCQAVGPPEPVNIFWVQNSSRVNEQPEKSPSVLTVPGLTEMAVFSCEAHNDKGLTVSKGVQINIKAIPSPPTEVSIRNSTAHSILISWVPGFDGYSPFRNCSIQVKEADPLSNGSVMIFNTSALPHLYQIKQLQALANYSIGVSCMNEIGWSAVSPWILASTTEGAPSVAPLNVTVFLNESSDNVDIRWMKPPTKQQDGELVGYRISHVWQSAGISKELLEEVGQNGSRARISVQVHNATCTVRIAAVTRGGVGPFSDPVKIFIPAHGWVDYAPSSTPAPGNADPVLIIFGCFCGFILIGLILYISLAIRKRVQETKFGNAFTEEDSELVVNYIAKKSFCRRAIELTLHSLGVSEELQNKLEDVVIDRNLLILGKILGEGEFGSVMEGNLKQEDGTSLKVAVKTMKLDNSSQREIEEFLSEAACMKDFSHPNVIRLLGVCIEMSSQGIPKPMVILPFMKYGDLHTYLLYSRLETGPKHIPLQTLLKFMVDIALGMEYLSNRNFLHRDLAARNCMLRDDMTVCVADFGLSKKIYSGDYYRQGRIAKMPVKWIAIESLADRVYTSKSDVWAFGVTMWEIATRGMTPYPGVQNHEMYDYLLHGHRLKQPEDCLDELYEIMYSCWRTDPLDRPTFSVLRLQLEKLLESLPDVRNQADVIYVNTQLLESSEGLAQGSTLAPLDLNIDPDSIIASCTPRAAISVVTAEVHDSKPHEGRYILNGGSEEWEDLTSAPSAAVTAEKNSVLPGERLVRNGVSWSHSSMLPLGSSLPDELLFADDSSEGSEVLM
# [6] = target: Mitogen-activated protein kinase 11 (Homo sapiens) (UniProt Q15759); test: Inhibition of human recombinant p38beta at 40 nM related to control ULK1
# Sequence of Mitogen-activated protein kinase 11 (Homo sapiens) (Q15759 whole entry): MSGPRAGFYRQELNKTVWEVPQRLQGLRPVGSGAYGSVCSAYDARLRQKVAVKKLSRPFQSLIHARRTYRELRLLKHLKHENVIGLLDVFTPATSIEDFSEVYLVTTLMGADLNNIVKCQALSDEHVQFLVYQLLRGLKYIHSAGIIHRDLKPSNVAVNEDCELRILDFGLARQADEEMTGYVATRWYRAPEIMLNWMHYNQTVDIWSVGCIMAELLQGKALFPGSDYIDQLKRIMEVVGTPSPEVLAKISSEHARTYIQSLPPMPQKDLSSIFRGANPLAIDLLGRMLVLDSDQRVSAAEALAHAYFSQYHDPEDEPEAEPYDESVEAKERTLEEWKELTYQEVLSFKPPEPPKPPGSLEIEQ
inhibition [1],inhibition [2],inhibition [3],inhibition [4],fold change (FC) [5],fold change (FC) [6],SMILES
8%,19%,,,,,CNC(=O)c1ccccc1Oc1nc(Nc2cc(OC)c(OC)c(OC)c2)ncc1Br
,,0%,12%,0.01,0.14,O=C(N[C@@H](C1CC1)C(F)(F)F)c1cc(-c2cnn3cc(-c4ccc(F)cc4)cnc23)cs1

# Reference: ChEMBL document CHEMBL5653631, “A Potent and Selective ULK1 Inhibitor Suppresses Autophagy and Sensitizes Cancer Cells to Nutrient Stress” (iScience, 2018)
